Results as given in ChEMBL document CHEMBL1153729, “Structurally diverse limonoids from the fruits of Swietenia mahagoni” (2009).
Active and inactive are the calls of the source.

What was measured:
Pseudomonas aeruginosa = experiment: Antibacterial activity against Pseudomonas aeruginosa ATCC 14502 after 18 hrs; type: functional, organism-based
Summary of the method: (§1)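 Bacterial cells suspended in Mueller-Hinton broth at a final density of […]. Incubated aerobically with compounds in DMSO at 37 °C for 18 h, alongside DMSO-only blank cultures and an ofloxacin positive control. MIC taken as the lowest concentration giving complete inhibition of visible growth.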

Bacillus subtilis = experiment: Antibacterial activity against Bacillus subtilis ATCC 6633 after 18 hrs; type: functional, organism-based; summary of the method: as §1
Saccharomyces = experiment: Antifungal activity against Saccharomyces sake ATCC 26421 after 48 hrs; type: functional, organism-based
Summary of the method: (§2)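 Fungi grown in Sabouraud dextrose broth with compounds for 48 h at 37 °C. Blank cultures received a limited amount of DMSO. Amphotericin B, dissolved in DMSO, served as the positive control.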

Nannizzia gypsea = experiment: Antifungal activity against Microsporum gypseum ATCC 14683 after 48 hrs; type: functional, organism-based; summary of the method: as §2
Trichophyton rubrum = experiment: Antifungal activity against Trichophyton rubrum ATCC 10218 after 48 hrs; type: functional, organism-based; summary of the method: as §2
Candida albicans = experiment: Antifungal activity against Candida albicans ATCC 1600 after 48 hrs; type: functional, organism-based; summary of the method: as §2
Staphylococcus aureus = experiment: Antibacterial activity against Staphylococcus aureus ATCC 25923 after 18 hrs; type: functional, organism-based; summary of the method: as §1
[1] = tested on: Staphylococcus epidermidis; experiment: Antibacterial activity against Staphylococcus epidermidis ATCC 12228 after 18 hrs; type: functional, organism-based; summary of the method: as §1
Kocuria rhizophila = experiment: Antibacterial activity against Micrococcus luteus ATCC 9341 after 18 hrs; type: functional; conditions: DC2201; summary of the method: as §1
Escherichia coli = experiment: Antibacterial activity against Escherichia coli ATCC 25922 after 18 hrs; type: functional, organism-based; summary of the method: as §1
Shigella flexneri = experiment: Antibacterial activity against Shigella flexneri ATCC 12022 after 18 hrs; type: functional, organism-based; summary of the method: as §1

Measured: Activity

COC(=O)C[C@H]1C(C)(C)[C@H](OC(C)=O)[C@]2(OC(C)=O)C=C3[C@H]([C@H](OC(C)=O)C[C@]4(C)[C@H]3CC(=O)O[C@H]4c3ccoc3)[C@@]1(C)C2=O
inactive: Pseudomonas aeruginosa | Bacillus subtilis | Saccharomyces | Nannizzia gypsea | Trichophyton rubrum | Candida albicans | Staphylococcus aureus | [1] | Kocuria rhizophila | Escherichia coli | Shigella flexneri

COC(=O)C[C@H]1C(C)(C)[C@H](OC(=O)C(C)C)[C@]2(O)C=C3C4=CC(=O)O[C@@H](c5ccoc5)[C@]4(C)CC[C@@H]3[C@@]1(C)C2=O
inactive: Pseudomonas aeruginosa | Bacillus subtilis | Saccharomyces | Nannizzia gypsea | Trichophyton rubrum | Candida albicans | Staphylococcus aureus | [1] | Kocuria rhizophila | Escherichia coli | Shigella flexneri

CC(=O)O[C@H]1C[C@@H](O)C(C)(C)[C@@H]2C[C@@H](OC(C)=O)[C@]3(C)[C@H](CC[C@@]4(C)[C@H](c5ccoc5)OC(=O)[C@H]5O[C@@]534)[C@@]12C
inactive: Pseudomonas aeruginosa | Bacillus subtilis | Saccharomyces | Nannizzia gypsea | Trichophyton rubrum | Candida albicans | Staphylococcus aureus | [1] | Kocuria rhizophila | Escherichia coli | Shigella flexneri

COC(=O)C[C@H]1C(C)(C)C(=O)[C@@H]2C[C@]3(O)C4=CC(=O)O[C@@H](c5ccoc5)[C@]4(C)CC[C@@H]3[C@@]1(C)C2=O
inactive: Pseudomonas aeruginosa | Bacillus subtilis | Saccharomyces | Nannizzia gypsea | Trichophyton rubrum | Candida albicans | Staphylococcus aureus | [1] | Kocuria rhizophila | Escherichia coli | Shigella flexneri

COC(=O)C[C@H]1C(C)(C)[C@H](OC(=O)c2ccccc2)[C@]2(O)CC3=C4CC(=O)O[C@@H](c5ccoc5)[C@]4(C)CC[C@@H]3[C@@]1(C)C2=O
inactive: Pseudomonas aeruginosa | Bacillus subtilis | Saccharomyces | Nannizzia gypsea | Trichophyton rubrum | Candida albicans | Staphylococcus aureus | [1] | Kocuria rhizophila | Escherichia coli | Shigella flexneri

C/C=C(\C)C(=O)O[C@H]1C(C)(C)[C@H](CC(=O)OC)[C@]2(C)C(=O)[C@@]1(O)C=C1C3=CC(=O)O[C@@H](c4ccoc4)[C@]3(C)CC[C@@H]12
inactive: Pseudomonas aeruginosa | Bacillus subtilis | Saccharomyces | Nannizzia gypsea | Trichophyton rubrum | Candida albicans | Staphylococcus aureus | [1] | Kocuria rhizophila | Escherichia coli | Shigella flexneri

COC(=O)C[C@H]1C(C)(C)C(=O)[C@@H]2CC3C4=CC(=O)O[C@@H](c5ccoc5)[C@]4(C)CC[C@@H]3[C@@]1(C)C2=O (stereo partly specified)
inactive: Pseudomonas aeruginosa | Bacillus subtilis | Saccharomyces | Nannizzia gypsea | Trichophyton rubrum | Candida albicans | Staphylococcus aureus | [1] | Kocuria rhizophila | Escherichia coli | Shigella flexneri

CC1(C)[C@H](O)C[C@H](O)[C@]2(C)[C@H]3CC[C@@]4(C)[C@H](c5ccoc5)OC(=O)[C@H]5O[C@]54[C@]3(C)[C@H](O)C[C@@H]12
inactive: Pseudomonas aeruginosa | Bacillus subtilis | Saccharomyces | Nannizzia gypsea | Trichophyton rubrum | Candida albicans | Staphylococcus aureus | [1] | Kocuria rhizophila | Escherichia coli | Shigella flexneri

CC(=O)O[C@H]1C[C@@H](OC(C)=O)C(C)(C)[C@@H]2C[C@@H](OC(C)=O)[C@]3(C)[C@H](CC[C@@]4(C)[C@H](c5ccoc5)OC(=O)[C@H]5O[C@@]534)[C@@]12C
inactive: Pseudomonas aeruginosa | Bacillus subtilis | Saccharomyces | Nannizzia gypsea | Trichophyton rubrum | Candida albicans | Staphylococcus aureus | [1] | Kocuria rhizophila | Escherichia coli | Shigella flexneri

COC(=O)C[C@H]1C(C)(C)[C@H](OC(C)=O)[C@]2(O)C=C3C4=CC(=O)O[C@@H](c5ccoc5)[C@]4(C)CC[C@@H]3[C@@]1(C)C2=O
inactive: Pseudomonas aeruginosa | Bacillus subtilis | Saccharomyces | Nannizzia gypsea | Trichophyton rubrum | Candida albicans | Staphylococcus aureus | [1] | Kocuria rhizophila | Escherichia coli | Shigella flexneri

COC(=O)C[C@H]1C(C)(C)[C@H](O)[C@@H]2C=C3[C@H]([C@H](OC(C)=O)C[C@]4(C)[C@H]3CC(=O)O[C@H]4c3ccoc3)[C@@]1(C)C2=O
inactive: Pseudomonas aeruginosa | Bacillus subtilis | Saccharomyces | Nannizzia gypsea | Trichophyton rubrum | Candida albicans | Staphylococcus aureus | [1] | Kocuria rhizophila | Escherichia coli | Shigella flexneri
